In the EternaBench riboswitch data:

Tested on: MS2 coat protein
Assay: apparent Kd, MS2 coat protein; higher = weaker binding; RNA-MaP array; FMN 200 µM where present
Summary of the method: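 The apparent Kd comes from binding curves fitted cluster by cluster, filtered, and summarised as a median. Those curves followed SNAP-549-labelled MS2 coat protein from 0.7 or 1.5 nM, doubling to 3 µM, on Illumina sequencing-chip clusters where stalled E. coli RNA polymerase had transcribed the designs, without and then with constant ligand. The buffer was 100 mM Tris-HCl pH 7.5, 80 mM KCl, 4 mM MgCl2, BSA, DTT, yeast tRNA and Tween-20, and green signal was normalised to red-channel RNA signal and control-cluster median Fmax.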

[1] = designed as: ON switch for flavin mononucleotide, no ligand
[2] = ligand present: flavin mononucleotide, designed as: ON switch for flavin mononucleotide
[3] = designed as: OFF switch for flavin mononucleotide, no ligand
[4] = ligand present: flavin mononucleotide, designed as: OFF switch for flavin mononucleotide

Sequence | apparent Kd [1] [nM] | apparent Kd [2] [nM] | apparent Kd [3] [nM] | apparent Kd [4] [nM]
CACAGGGAUUCAGGAUAUAUUAGCCGAGGCCGCGUAGAAGGGAAAUCCUGACAUGAGGAUCACCCAUGUCGACCCGCCUUCCAU | 48.6 | 48.5 | – | –
CACAUGGUUACAGGAUAUGUUAGGUUGCUGUUUAUUGGAUAUUAAAUUAUUACAGAAGGGUAAUACAUGAGGAUCACCCAUGUG | 129 | 29.4 | – | –
CACCGUUACAGAGGAUAUGAUACAUGAGGAUCACCCAUGUAAUAAAUGAGAAUUUCGAAUGUACCUCAGAAGGCUGGAACCGGC | – | – | 40.4 | 83.2
CACCGUUAGAGAGGAUAUCGUACAUGAGGAUCACCCAUGUAAUAAAUGAGAAUUUCGGAUGUCUGCGAGAAGGCUCGAAUCGGC | – | – | 34.6 | 27.9
CACGAAGGAGGAUAUAUUAAGGCAGAUCCUAUACAUCGGUUACAUGAGGAUCACCCAUGUAGAAGGCCUACAAA | – | – | 49 | 185
CACGGAUAGUAGAAGGGUGACAUGAGGAUCACCCAUGUACACAUGCGUAUUAAAGUAUGUGAUACACAGGAUAUACUAUCCGUG | 76.3 | 321 | – | –
CACUCAUGUCUAGGAUAUGAGUGACAAGCGCGAAGUUUUUUCGGCGCUAGCUCAGAAGGAGACAUGAGGAUCACCCAUGUAAGG | – | – | 69.1 | 18.2
CACUCGUGUCUAGGAUAUGAGUGACAAGCGCGAGAUUUUCUCGCCGCUAGCUCAGAAGGAGACAUGAGGAUCACCCAUGUAAGG | – | – | 59.7 | 12.5
CACUGCAUGUAAGGAUAUCGACUGGAUAACAGUCGAGAAGGUACAUGAGGAUCACCCAUGUAAGCAGUGAAUAAUAAUAAUAAU | – | – | 13.2 | 25.2
CACUUCCCGUCAGGAUAUCGCCGUAGGUCCUCGGGUCUCGCCGUCAUACAUGAGGAUCACCCAUGUGAGAAGGGACGGGUUUCA | – | – | 16.4 | 107
CAGAAGUCAGGAUAUGCAUGGCGGGACUUGCGUCGUGGCGUGCAGAAGGGACAUGAGGAUCACCCAUGUGGAGG | – | – | 171 | 222
CAGAUCGGCGCAGGAUAUGUCGACAUGAGGAUCACCCAUGUAAACCUUGUCUGGUCCGGUGUGUGACAGAAGGGUGUCGGCCAU | – | – | 31.5 | 30.9
CAGCGAAAGCUGAAUCUGUAGAGAGAGGAUAUACGUCAUAAGAUGCAUACAUGAGGAUCACCCAUGUAGAAGGCUCUCUACAGU | – | – | 5.68 | 6.7
CAGCGAUAGCUGAAUGGUACAUCCGAGGAUAUUCAUAAACAACAUGAGGAUCACCCAUGUAAUUGGGAGAAGGCGGAUGUACCU | 23.1 | 5.97 | – | –
CAGCGAUAGCUGAAUGGUACAUGGGAGGAUAUGGGUUGAACAUGAGGAUCACCCAUGUUAUAAUACUAGAAGGCCCAUGUACCU | 16.6 | 5.45 | – | –
CAGCGCUGUCGAGAGGAUAUGCGGUGAUGGACAUGAGGAUCACCCAUGUUAGCGACAGCAUUACGGUAGAAGGCUUCACAGCUGC | 51.5 | 202 | – | –
CAGCGCUGUCGAGAGGAUAUGCGGUGAUGGACAUGAGGAUCACCCAUGUUAGCGAUAGCAUUACGGUAGAAGGCUCUGCAGCUGC | 128 | 21 | – | –
CAGCGCUGUCGAGAGGAUAUGCGGUGAUGGACAUGAGGAUCACCCAUGUUAGCGAUGGCAUUACGGUAGAAGGCUCUACAGCUGC | 40.3 | 16.4 | – | –
CAGGACAGAGGAUAUACAUAGAUACAGAUUCAUGUAGAACUACAUGAGGAUCACCCAUGUAGAAGGCUGUCCUG | – | – | 29.5 | 300
CAGGAUAGAGGAUAUGCAUAGAUACAGAUUCAUGUAAUCCUACAUGAGGAUCACCCAUGUAGAAGGCUAUCCUG | – | – | 15.1 | 35
CAGGGUAGAGGAUAUACGUAGGUACAGAUCUGUGUGUUCCUACAUGAGGAUCACCCAUGUAGAAGGCUAGCCUG | – | – | 89.7 | 324

Sequence | apparent Kd [1] [nM] | apparent Kd [2] [nM] | apparent Kd [3] [nM] | apparent Kd [4] [nM]
CAGGUGUUAGGAUAUCGGAGGUUGAGGCAGACGGGAAUAUUCGAGAAGGAACAUGAGGAUCACCCAUGUAGUAG | – | – | 22.8 | 24.8
CAGUAAGUAUUGCGAGGGUAGGAGCAGGAUAUCCCAUUGGCCCUCACAUGAGGAUCACCCAUGUGGGAGAAGGGCUAUUACGUC | – | – | 9.11 | 22.5
CAGUACUGAGGAUAUACAUGAGGAUCACCCAUGUGCUUUAGCUAGGAUACUAGCACCAGUAGAAGGCAGUACUG | – | – | 10.6 | 23.8
CAGUACUGAGGAUAUACAUGAGGAUCACCCAUGUGCUUUAGCUAGGAUACUAGCAUCAGUAGAAGGCAGUACUG | – | – | 12.8 | 29.4
CAGUACUGAGGAUAUACAUGAGGAUCACCCAUGUGUUCCAGCUAGGUAACUAGCAAAAGUAGAAGGCAGUACUG | – | – | 23.6 | 321
CAGUACUGAGGAUAUACAUGAGGAUCACCCAUGUGUUCGAUACUAGUGAGGUCGAUUAGUAGAAGGCAGUACUG | – | – | 21.3 | 248
CAGUAUUUCGAAGGAUAUGGUUACAUGAGGAUCACCCAUGUAUUUUUUGUGAUCUUAAAAUUGAUCCAGAAGGUCGUAUAACUG | – | – | 101 | 232
CAGUCUACAGGAUAUACAUGAGGAUCACCCAUGUAAAUUCACUUUCGAUAGUCUACAUGUAGAAGGGUAGACUG | – | – | 15.5 | 18.6
CAGUCUACAGGAUAUACAUGAGGAUCACCCAUGUGUAUUCACUUUCAGUAGUCUUUAUGUAGAAGGGUAGACUG | – | – | 15.9 | 26.7
CAGUGCAAUGUAGGAUAUGCUCAGGAUAACUGAGCAGAAGGACAUGAGGAUCACCCAUGUAAAAUGAAAGAUAAUAAAGCACUG | – | – | 16.6 | 49.9
CAUAACUUUUCUCAUGUAAACAUGAGGAUCACCCAUGUAAUGAGAAGGAGGAGGAAGAGAGAAUCCUAGGAUAUCAGAAUUGUU | – | – | 6.41 | 6.84
CAUACACAUGAGGAUCACCCAUGUGAGGAUAUGCGUACGUUGUCAGUAGGCGACGUGCGCAGAAGGCGCGUGUU | – | – | 60.5 | 47.7
CAUAUGUGAGGAUAUGACAAUGGUAUCUUCGGAUACCAUUGUCAGAAGGCACAUGAGGAUCACCCAUGUGGAUC | – | – | 222 | 30.7
CAUCAUGCGUCUAAGGAUAUGUCUCACAAGACAUGAGGAUCACCCAUGUAGAAUAAAUAAAUGAUGCAGAAGGUGGAGCGCAUGC | 343 | 57.4 | – | –
CAUCUUGUGUGAGGAUAUAAUGAUAAGAGGACAUUAGAAGGCACAUGAGGAUCACCCAUGUGGCCAGGUCGGCGGCUCCAUAUA | – | – | 11.4 | 17.3
CAUGCCUGCACAGGAUAUCAUACAUGAGGAUCACCCAUGUCUAACAACACAUGAGAAGGGUGCAUGCCUGGGCGAAGUUUUGUG | 24.3 | 6.22 | – | –
CAUGGGACUUCCUCGCGGAACAUGAGGAUCACCCAUGUUGCGGAGGAUAUACUUCGGCGCUCCGAGUAGAAGGCUGCAGAUCCC | – | – | 24.4 | 33.1
CAUGUCCUCACAGGAUAUGCUGGACUUUGUCCAGCAGAAGGGUGAACAUGAGGAUCACCCAUGUAGUGGACAUGUAUAUUUAAU | 543 | 276 | – | –
CAUUAACUACAAUUACAUGAGGAUCACCCAUGUUUUGGGAUGCAGGAUAUGUGGUAUAUUAAUUAACAGAAGGGCAAUAAUUUU | 41.5 | 36.7 | – | –
CAUUAAUUGAUUAUUGUAUUUAUACAGGAUAUGUAACAUGAGGAUCACCCAUGUAUACAUGGGAAACAGAAGGGUAUAUAAAGA | – | – | 33.7 | 29.9
CAUUAUUAUCGAGGAUAUCCUAUUGAAAUUCUGGGAGAAGGCGGACUCAACAUGAGGAUCACCCAUGUGGGACGGAUGCUAGGA | – | – | 18.5 | 15.4
